This note sets out measurements from paper PMC3752840 (Journal of the American Chemical Society, 2013).

For assay [1], the system named is U-937 histiocytic lymphoma cell line. It counts as cell-based, human. The conditions noted are these: 72 h.
The target in assay [2] is human 20S proteasome, caspase-like activity (Homo sapiens, UniProt P28072). In words: Proteasome inhibition assay, caspase-like activity. It counts as biochemical. The method, boiled down:
(§1)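 Human 20S proteasome (1 nM) in 10 mM Tris-HCl, 0.035% SDS, pH 7.4, preincubated with test compound for 15 min at RT. Fluorogenic substrate then added at 5 µM: Suc-LLVY-AMC for chymotrypsin-like activity, Z-LLE-AMC for caspase-like activity. Fluorescence read at 380/460 nm; IC50 calculated from initial rates.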

Assay [3] addresses human 20S proteasome, chymotrypsin-like activity (Homo sapiens, UniProt P28074). In words: Proteasome inhibition assay, chymotrypsin-like activity. It counts as biochemical. The method, boiled down:
as §1

In another assay the target is T1, human calpain-I (Homo sapiens, UniProt P07384).
T1 sequence (P07384 1-714): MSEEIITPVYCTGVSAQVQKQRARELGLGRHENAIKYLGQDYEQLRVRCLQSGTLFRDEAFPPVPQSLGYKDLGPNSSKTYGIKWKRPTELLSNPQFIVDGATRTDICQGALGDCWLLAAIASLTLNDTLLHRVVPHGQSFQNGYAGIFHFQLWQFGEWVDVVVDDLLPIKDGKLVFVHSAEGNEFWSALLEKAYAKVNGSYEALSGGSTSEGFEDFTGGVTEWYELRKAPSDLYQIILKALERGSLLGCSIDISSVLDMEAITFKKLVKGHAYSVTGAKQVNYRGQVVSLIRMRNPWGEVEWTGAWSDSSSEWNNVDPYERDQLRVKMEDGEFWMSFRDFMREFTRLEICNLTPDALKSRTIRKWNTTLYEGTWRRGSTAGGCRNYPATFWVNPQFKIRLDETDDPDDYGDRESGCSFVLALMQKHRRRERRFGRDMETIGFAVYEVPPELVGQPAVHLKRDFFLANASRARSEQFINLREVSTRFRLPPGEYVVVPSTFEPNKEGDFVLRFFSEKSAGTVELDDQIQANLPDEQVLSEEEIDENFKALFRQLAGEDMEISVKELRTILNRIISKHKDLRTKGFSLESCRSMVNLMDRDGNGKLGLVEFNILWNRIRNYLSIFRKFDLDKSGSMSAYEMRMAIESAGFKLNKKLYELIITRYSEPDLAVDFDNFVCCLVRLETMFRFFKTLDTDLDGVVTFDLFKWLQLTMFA
T1 sequence (P04632 1-268 partner): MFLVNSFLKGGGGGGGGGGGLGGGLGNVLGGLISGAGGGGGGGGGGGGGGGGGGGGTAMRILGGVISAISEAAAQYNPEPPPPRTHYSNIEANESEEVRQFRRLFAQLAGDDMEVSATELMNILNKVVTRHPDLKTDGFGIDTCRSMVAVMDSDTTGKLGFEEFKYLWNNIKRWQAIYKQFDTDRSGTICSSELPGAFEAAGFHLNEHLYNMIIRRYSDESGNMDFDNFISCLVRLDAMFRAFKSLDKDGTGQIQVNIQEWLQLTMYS
In words: Calpain IC50, Suc-LLVY-AMC fluorescence assay. It counts as biochemical.

For a further assay, the target named is T2, papain (Carica papaya, UniProt P00784).
T2 sequence (P00784 134-345): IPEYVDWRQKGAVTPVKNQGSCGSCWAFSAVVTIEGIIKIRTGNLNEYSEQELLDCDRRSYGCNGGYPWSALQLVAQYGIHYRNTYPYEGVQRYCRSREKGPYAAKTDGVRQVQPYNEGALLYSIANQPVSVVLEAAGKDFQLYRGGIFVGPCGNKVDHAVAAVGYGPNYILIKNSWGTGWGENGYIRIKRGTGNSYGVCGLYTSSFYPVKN
In words: biochemical.

Assay [4] deals with FR4 multiple myeloma cell line. It counts as cell-based, human. The note with it: 72 h.
Assay [5] deals with MM.M1S multiple myeloma cell line. It counts as cell-based, human. The conditions noted are these: 72 h, CellTiter-Glo; compound 3 no inhibition up to 80 µM. A general note: In ATP-based viability assays light output follows the ATP content of the culture.
For another assay, the target named is human 20S proteasome (Homo sapiens, UniProt P28072+P28074). In words: Proteasome inhibition assay. The conditions noted are these: two proteasome activities, which is which not stated. It counts as biochemical.
The mark [6] stands for this setting: CellTiter-Glo, compound 3 no inhibition up to 80 µM.

Values joined by “and” are separate entries in the source; they are usually repeats but may differ in a detail not shown here. Identical values can stand only once. Square brackets hold non-standard residues; d marks the D form. Peptide text beside a SMILES is read from it. * marks the point of attachment. Heptanoyl = CCCCCCC(=O)*; Octanoyl = CCCCCCCC(=O)*

For the compound `CCCCCCCC(=O)N[C@H](C(=O)N[C@@H](CCC(N)=O)C(=O)N[C@H](C(=O)N[C@H](CCC(N)=O)C(=O)N[C@H](C(=O)N[C@H](C=O)Cc1ccccc1)C(C)C)[C@@H](C)CC)[C@@H](C)CC` [Compound 1] (Octanoyl-IQI[dQ]VF-aldehyde; N-terminus assumed), the IC50 (commonly the concentration needed to halve the response being measured) was 13 ± 1 µM in assay [1]; 2300 ± 200 nM in assay [2]; 4.9 ± 0.3 µM in assay [3]; 2900 ± 300 nM at human calpain-I; 160 ± 40 nM against papain.

With `CCCCCCC(=O)N[C@H](C(=O)N[C@@H](CCC(N)=O)C(=O)N[C@H](C(=O)N[C@H](CCC(N)=O)C(=O)N[C@H](C(=O)N[C@H](C=O)Cc1ccccc1)[C@@H](C)CC)[C@@H](C)CC)[C@@H](C)CC` [Compound 2] (Heptanoyl-IQI[dQ]IF-aldehyde; N-terminus assumed), the IC50 in assay [2] was determined as 2300 ± 700 nM; in assay [3], 3.3 ± 0.3 µM; at human calpain-I it was 2700 ± 400 nM; against papain it was 350 ± 30 nM; in assay [4], 30 ± 10 µM.

As to `CC[C@H](C)[C@H](N)C(=O)N[C@@H](CCC(N)=O)C(=O)N[C@H](C(=O)N[C@H](CCC(N)=O)C(=O)N[C@H](C(=O)N[C@H](C=O)Cc1ccccc1)C(C)C)[C@@H](C)CC` [Compound 3] (H-IQI[dQ]VF-aldehyde), the “IC50 cell line U-937” value in assay [1] (setting [6]) is reported as “No inhibition”. Besides, the IC50 in assay [2] is 330 ± 70 nM; in assay [3], 0.43 ± 0.08 µM; on human calpain-I, 1800 ± 300 nM; against papain, 70 ± 10 nM. The “IC50 cell line MM.M1S” value in assay [5] was “No inhibition”. Also, the “IC50 cell line FR4” value in assay [4] (setting [6]) was “No inhibition”. Moreover, at human 20S proteasome, the “fold higher potency against the proteasome than 1 and 2” value is 6 fold and 10 fold.
